Results from ChEMBL document CHEMBL1143660, “Structure-activity relationship studies of a series of novel delta-lactam-based histone deacetylase inhibitors” (J Med Chem, 2007).
Calls of active or inactive are those of the source. The calls are words filed in the database; no cut-off is given here.

Tests used:
[1] = test system: MDA-MB-231; assay: Growth inhibition of human MDA-MB-231 cells by SRB assay; type: functional
[2] = test system: RAW264.7; assay: Inhibition of LPS-stimulated TNFalpha production in RAW264.7 cells after 24 hrs by ELISA; type: functional, cell-based; settings: Mus musculus, RAW264.7, 24 h
[3] = test system: HCT-15; assay: Growth inhibition of HCT15 cells by SRB assay; type: functional, Homo sapiens
[4] = test system: RAW264.7; assay: Inhibition of LPS-stimulated NO production in RAW264.7 cells after 24 hrs […]; type: functional, cell-based; settings: Mus musculus, RAW264.7, 24 h
Outline: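 RAW264.7 murine macrophages stimulated with LPS and treated with inhibitor at 0.1 to 10 µM; suppression of NO production measured and IC50 calculated; values are means of at least three experiments.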

[5] = molecular target: Histone deacetylase; assay: Inhibition of HDAC in HeLa cells by fluorescent activity assay; type: cell-based, Homo sapiens
[6] = test system: LOX IMVI; assay: Growth inhibition of LOX-IMVI cells by SRB assay; type: functional; settings: Homo sapiens
[7] = test system: PC-3; assay: Growth inhibition of PC3 cells by SRB assay; type: functional; settings: Homo sapiens
[8] = test system: ACHN; assay: Growth inhibition of ACHN cells by SRB assay; type: functional; settings: Homo sapiens
[9] = test system: NCI-H23; assay: Growth inhibition of NCI-H23 cells by SRB assay; type: functional; settings: Homo sapiens
[10] = test system: MDA-MB-231; assay: Inhibition of tumor growth in MDA-MB-231 cells xenografted BALA/c nude mouse at 30 mg/kg, ip; type: functional, Homo sapiens; settings: MDA-MB-231, ip, route intraperitoneal

`O=C(CCC1=CCCN(CCc2ccccc2)C1=O)NO` was tested, and the GI50 ([1]; Homo sapiens, MDA-MB-231) was 1.62 µM, the IC50 [2] was 1.9 µM and the GI50 ([3]; Homo sapiens, HCT-15) was 8.16 µM. It also gave an IC50 [4] of 4.27 µM, an IC50 ([5]; read-out: IC50) of 0.35 µM and a GI50 [6] of 5.84 µM. For the same compound, the GI50 [7] was 8.58 µM and the GI50 [8] was 7.76 µM.
`O=C(CC1=CCCN(CCCCc2ccccc2)C1=O)NO` was tested, and the IC50 [2] was over 10 µM, the IC50 [4] was over 10 µM and the IC50 [5] was over 10 µM.
`O=C(CCCC1=CCCN(CCCCc2ccccc2)C1=O)NO` was tested, and the IC50 [2] was over 10 µM, the IC50 [4] was 6.74 µM and the IC50 [5] was over 10 µM.
`O=C(CCCCCCC(=O)Nc1ccccc1)NO` [VORINOSTAT] was tested, and the GI50 [1] was 0.66 µM and the GI50 [3] was 0.82 µM.
In the case of `O=C(CCCC1=CCCN(CCCc2ccccc2)C1=O)NO`, the IC50 [2] is reported as over 10 µM, the IC50 [4] is reported as 6.57 µM and the IC50 [5] is reported as 3.21 µM.
With `O=C(CCCC1=CCCN(CCc2ccccc2)C1=O)NO` the IC50 [2] was over 10 µM, the IC50 [4] was over 10 µM and the IC50 [5] was over 10 µM.
Work on `O=C(CC1=CCCN(CCc2ccccc2)C1=O)NO` yielded an IC50 [2] of over 10 µM, an IC50 [4] of over 10 µM and an IC50 [5] of over 10 µM.
With `O=C(CCC1=CCCN(Cc2ccccc2)C1=O)NO` the GI50 ([1]; Homo sapiens, MDA-MB-231) was 4.26 µM, the IC50 [2] was 3.31 µM and the Activity ([3]; Homo sapiens) was “inactive”. It also gave an IC50 [4] of 3.09 µM and an IC50 ([5]; read-out: IC50) of 0.67 µM.
`C=CCN1CCC=C(CCC(=O)NO)C1=O` showed an IC50 [2] of 11 µM, an IC50 [4] of over 10 µM and an IC50 ([5]; read-out: IC50) of 4.27 µM.
`CN1CCC=C(CCC(=O)NO)C1=O` gave an IC50 [2] of over 10 µM, an IC50 [4] of over 10 µM and an IC50 [5] of over 10 µM.
With `O=C(CC1=CCCN(CCCc2ccccc2)C1=O)NO` the IC50 [2] was over 10 µM, the IC50 [4] was over 10 µM and the IC50 [5] was over 10 µM.
Compound `O=C(CCC1=CCCN(CCCCc2ccccc2)C1=O)NO` has a GI50 ([1]; Homo sapiens, MDA-MB-231) of 1.5 µM, an IC50 [2] of 1.3 µM and a GI50 ([3]; Homo sapiens, HCT-15) of 5.37 µM. The GI50 [9] was 5.14 µM, the inhibition in vivo at 30 mg/kg [10] was 51% and the IC50 [4] was 1.8 µM. For the same compound, the IC50 [5] was 0.13 µM, the GI50 [7] was 1.32 µM and the GI50 [8] was 2.5 µM.
`COc1ccc(CN2CCC=C(CCC(=O)NO)C2=O)c(OC)c1` showed a GI50 ([1]; Homo sapiens, MDA-MB-231) of 2.67 µM, an IC50 [2] of 5.06 µM and a GI50 ([3]; Homo sapiens, HCT-15) of 7.98 µM. It also gave an IC50 [4] of 5.2 µM, an IC50 ([5]; read-out: IC50) of 0.5 µM and a GI50 [6] of 6.63 µM. For the same compound, the GI50 [7] was 4.55 µM and the GI50 [8] was 9.58 µM.
`O=C(CCC1=CCCN(CCCc2ccccc2)C1=O)NO` showed a GI50 ([1]; Homo sapiens, MDA-MB-231) of 0.5 µM, an IC50 [2] of 1.1 µM and a GI50 ([3]; Homo sapiens, HCT-15) of 4.99 µM. For the same compound, the GI50 [9] was 3.79 µM, the IC50 [4] was 2.71 µM and the IC50 [5] was 0.27 µM. The GI50 [6] was 3.34 µM, the GI50 [7] was 5.04 µM and the GI50 [8] was 1.17 µM.
For `O=C(CC1=CCCN(Cc2ccccc2)C1=O)NO`, the IC50 [2] was over 10 µM, the IC50 [4] was over 10 µM and the IC50 [5] was over 10 µM.
